Data: ChEMBL document CHEMBL3244243, “Mitomycin antibiotics. Synthesis and activity of 1,2-disubstituted mitosenes” (J Med Chem, 1977)
Calls of active or inactive are those of the source. No cut-off for these calls is given here.

Experiments:
[1] = test system: Escherichia coli; assay: Antibacterial activity against Escherichia coli K-12 assessed as zone of inhibition by disk-plate assay; assay type: functional
[2] = test system: Escherichia coli; assay: Antibacterial activity against Escherichia coli B A9885 assessed as zone of inhibition by disk-plate assay; assay type: functional
[3] = test system: Bacillus subtilis; assay: Antibacterial activity against Bacillus subtilis assessed as zone of inhibition by disk-plate assay; assay type: functional
[4] = test system: Klebsiella pneumoniae; assay: Antibacterial activity against Klebsiella pneumoniae assessed as zone of inhibition by disk-plate assay; assay type: functional
[5] = test system: Staphylococcus aureus; assay: Antibacterial activity against Staphylococcus aureus Smith P assessed as zone of inhibition by disk-plate assay; assay type: functional
[6] = test system: Staphylococcus aureus; assay: Antibacterial activity against Staphylococcus aureus 209P assessed as zone of inhibition by disk-plate assay; assay type: functional
[7] = test system: Enterococcus faecalis; assay: Antibacterial activity against Streptococcus faecalis P1377 assessed as zone of inhibition by disk-plate assay; assay type: functional
[8] = test system: Micrococcus luteus; assay: Antibacterial activity against Sarcina lutea assessed as zone of inhibition by disk-plate assay; assay type: functional
[9] = test system: Mycolicibacterium smegmatis; assay: Antibacterial activity against Mycobacterium smegmatis 607 assessed as zone of inhibition by disk-plate assay; assay type: functional
[10] = test system: Enterobacteria phage lambda; assay: (§1) Induction of lambda-bacteriophage expression in Escherichia coli assessed as induction of plaques at 0.8 ug/ml relative to control; assay type: functional
[11] = test system: Enterobacteria phage lambda; assay: (§2) Induction of lambda-bacteriophage expression in Escherichia coli assessed as induction of plaques at 0.2 ug/ml relative to control; assay type: functional
[12] = test system: Enterobacteria phage lambda; assay: (§3) Induction of lambda-bacteriophage expression in Escherichia coli assessed as induction of plaques at 0.05 ug/ml relative to control; assay type: functional
[13] = Induction of lambda-bacteriophage expression in Escherichia coli assessed as induction of plaques at 0.0125 ug/ml relative to control; assay type: functional, Enterobacteria phage lambda
[14] = Induction of lambda-bacteriophage expression in Escherichia coli assessed as induction of plaques at 0.003 ug/ml relative to control; assay type: functional, Enterobacteria phage lambda
[15] = test system: Escherichia coli; assay: Toxicity in lambda-bacteriophage infected Escherichia coli at 0.8 ug/ml; assay type: organism-based; conditions: in vivo
[16] = test system: Escherichia coli; assay: Toxicity in lambda-bacteriophage infected Escherichia coli at 0.2 ug/ml; assay type: organism-based; conditions: in vivo
[17] = test system: Escherichia coli; assay: Toxicity in lambda-bacteriophage infected Escherichia coli at 0.05 ug/ml; assay type: organism-based; conditions: in vivo
[18] = test system: Escherichia coli; assay: Toxicity in lambda-bacteriophage infected Escherichia coli at 0.0125 ug/ml; assay type: organism-based; conditions: in vivo
[19] = test system: P388; assay: Antitumor activity against mouse P388 cells allografted CDF mouse assessed as increase in maximum survival time at 3.2 mg/kg treated on days 1 and 5 following tumor implantation relative to saline treated control; assay type: functional
Outline: (§4)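 Male CDF mice implanted intraperitoneally with 10⁶ P388 ascites leukemia cells; compound given on days 1 and 5 after tumor inoculum. Increase in maximum survival time calculated against saline-treated controls. Six mice per treated group, ten mice in the control group.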

[20] = Induction of lambda-bacteriophage expression in Escherichia coli assessed as induction of plaques at 3.1 ug/ml relative to control; assay type: functional, Enterobacteria phage lambda
[21] = as §1; assay type: functional, Enterobacteria phage lambda
[22] = as §2; assay type: functional, Enterobacteria phage lambda
[23] = test system: P388; assay: Antitumor activity against mouse P388 cells allografted CDF mouse assessed as increase in maximum survival time at 6.4 mg/kg treated on days 1 and 5 following tumor implantation relative to saline treated control; assay type: functional; outline: as §4
[24] = test system: Escherichia coli; assay: Toxicity in lambda-bacteriophage infected Escherichia coli at 3.1 ug/ml; assay type: organism-based; conditions: in vivo
[25] = as §3; assay type: functional, Enterobacteria phage lambda
[26] = test system: P388; assay: Antitumor activity against mouse P388 cells allografted CDF mouse assessed as increase in maximum survival time at 12.8 mg/kg treated on days 1 and 5 following tumor implantation relative to saline treated control; assay type: functional, organism-based; set-up: dose 12.8 mg/kg
Outline: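 CDF male mice inoculated intraperitoneally with 10⁶ P388 ascites leukemia cells. Compound given at 12.8 mg/kg on days 1 and 5 after tumor inoculum. Six mice per compound group and ten mice in the saline control group. Read-out is percent increase in maximum survival time over the saline controls.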

SMILES | diameter of the inhibition zone (DIZ) [1] | diameter of the inhibition zone (DIZ) [2] | diameter of the inhibition zone (DIZ) [3] | diameter of the inhibition zone (DIZ) [4] | diameter of the inhibition zone (DIZ) [5] | diameter of the inhibition zone (DIZ) [6] | diameter of the inhibition zone (DIZ) [7] | diameter of the inhibition zone (DIZ) [8] | diameter of the inhibition zone (DIZ) [9] | Ratio [13] | Ratio [14] | Activity [15] | Ratio [20] | Ratio [21] | Ratio [22] | other results
COC1=C(C)C(=O)C2=C(C1=O)[C@@H](COC(N)=O)[C@@]1(OC)[C@H]3N[C@H]3CN21 [MITOMYCIN A] | 8 mm | 13 mm | >22 mm | 16 mm | 24 mm | 23 mm | 21 mm | >25 mm | 21 mm | 31.1 | 7.4 | Toxic | – | – | – | Activity [10]: Active; Activity [11]: Active; Activity [12]: Active; Activity [16]: Toxic; Activity [17]: Toxic; Activity [18]: Toxic; survival at 3.2 mg/kg [19]: 80%
COC1=C(C)C(=O)c2c(c(COC(N)=O)c3n2C[C@@H](NC(C)=O)[C@H]3OC(C)=O)C1=O | 0 mm | 0 mm | 0 mm | 0 mm | 5 mm | 5 mm | 0 mm | 9 mm | 0 mm | – | – | – | 1.6 | 1.1 | 0.8 | –
COC1=C(C)C(=O)c2c(c(COC(N)=O)c3n2CC[C@H]3O)C1=O | 0 mm | 0 mm | 19 mm | 0 mm | 17 mm | 17 mm | 17 mm | 14 mm | 0 mm | – | – | – | 6.9 | 2.9 | 1.3 | –
COC1=C(C)C(=O)c2c(c(COC(N)=O)c3n2CC[C@H]3OC(C)=O)C1=O | 0 mm | 1 mm | 23 mm | 0 mm | 17 mm | 15 mm | 16 mm | 14 mm | 7 mm | – | – | – | 24.5 | 13.2 | 4.3 | survival at 6.4 mg/kg [23]: 65%
COC1=C(C)C(=O)c2c(c(COC(N)=O)c3n2C[C@@H](N)[C@H]3O)C1=O | 0 mm | 2 mm | 8 mm | 0 mm | 11 mm | 9 mm | 6 mm | 9 mm | 4 mm | – | – | Toxic | 16.7 | 4.1 | 1.4 | Activity [24]: Toxic
CNC(=O)OCc1c2c(n3c1[C@H](NC(C)=O)[C@H](OC(C)=O)C3)C(=O)C(C)=C(OC)C2=O (relative stereo) | 0 mm | 0 mm | 14 mm | 0 mm | 15 mm | 13 mm | 13 mm | 13 mm | 0 mm | 1.2 | 1.6 | – | – | 1.6 | 1.1 | Ratio [25]: 1.4; Activity [26]: inactive
